According to PubChem BioAssay:
Inconclusive results are not listed. Activity calls are given as the source filed them.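 Rule for the calls, unless noted: active = growth inhibition above 25% in both replicates, a cutoff set 3 SD above the mean; inconclusive = above 25% in only one replicate; inactive = the rest.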

Key:
[1] = OD615 S. cerevisiae growth inhibition, permissive medium, pilot counter-assay, permissive growth control for S. cerevisiae lifespan shortening project (AID 705); details: OD615, 24 h, at 10 µM, active compounds read high
Summary of the method: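 System: S. cerevisiae with engineered DeaD lifespan system. Medium: SC raffinose/galactose permissive medium. Doses: single compound dose of 10 µM, 0.25% DMSO final. Schedule: 24 h exposure, 30 °C. Measured by: OD615 turbidity read. Read-out: growth inhibition.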

[2] = Restrictive medium S. cerevisiae growth inhibition, OD615, pilot screen of yeast lifespan reduction project, restrictive growth control (AID 706;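 active = growth inhibition above a set limit, 3 SD over mean compound inhibition, in both replicates, cut at about 43% in these data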;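 note: modified DeaD lifespan yeast strain shifted to restrictive glucose medium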); details: OD615, 48 h, at 10 µM, active compounds read high
Summary of the method: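 Assay system – genetically modified Saccharomyces cerevisiae, DeaD replicative lifespan assay strain · Medium – CSMM-D glucose medium · Doses – 10 µM compound, 0.25% DMSO · Times – 4 h pre-incubation, 48 h exposure at 30 °C · Signal – optical density at 615 nm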

[3] = viability gain of MRP-1-high H69AR cells under doxorubicin, pilot screen, MRP-1 activator project, CellTiter-Glo, duplicate (AID 807;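 active = viability increase at or above a cutoff of the median across tested compounds plus 3 SD, cut at about 8.5% in these data, passing the limit was not always enough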;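 note: compound pretreatment 18-22 h then 72 h combined with doxorubicin; 0% = doxorubicin alone and 100% = vehicle without doxorubicin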); details: H69AR viability with doxorubicin, CellTiter-Glo luminescence; at 10 µM; active compounds read high
[4] = growth suppression of beta-catenin knockout HCT116, pilot screen, human colon tumor cells (AID 823;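 active = cell viability at or below a set limit in both duplicate runs, the limit being the all-compound median minus 4 SD, cut at about 23% in these data, passing the limit was not always enough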;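 note: 0% = wells killed by 20 µM Hyamine and 100% = untreated DMSO cell wells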); details: CellTiter-Glo, 60 h, at 10 µM, active compounds read low
[5] = growth suppression of PTEN-deleted HCT116, pilot screen, cell-based, HCT116 clonal line, CellTiter-Glo (AID 824;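 active = viability at or below 27.92% in each of two runs, the all-compound median minus 4 SD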;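 note: 0% = 20 µM Hyamine control and 100% = vehicle cell control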); details: 60 h, at 10 µM, active compounds read low
[6] = inhibitors of the yeast RAM network, pilot screen, dse1pr::URA3 reporter, 5-FOA selection (AID 869;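 active = inhibition over a set limit, the all-compound mean plus 3 SD, in both replicate runs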;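 note: 0% = DMSO wells with no growth and 100% = 10 µM 1-NA-PP1 with full growth; RAM network block rescues cells from 5-FOA so hits raise OD615 growth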); details: S. cerevisiae dse1pr::URA3 5-FOA growth, OD615, 2 d; at 10 µM; active compounds read high; strain carries analog-sensitive mutant Cbk1 kinase
[7] = RAM signaling pathway blockade in yeast – S. cerevisiae, Pdr1DBD-CYC8 efflux-inhibited sensitized strain, primary screen (AID 1298;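 active = RAM network inhibition above 8.4% in each of two replicates, 3 SD over the compound average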;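 note: 0% = DMSO untreated cells without growth and 100% = 10 µM 1-NA-PP1 full growth; higher means more yeast growth rescued from 5-FOA killing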); details: S. cerevisiae cbk1-as DSE1-URA3 strain, 5-FOA growth OD615, 2 d; at 50 µM; active compounds read high

Cc1nn(C)c(C)c1S(=O)(=O)N(CC(=O)NCCN1CCOCC1)c1ccc(C(C)C)cc1
inactive: growth inhibition [1] -13.5% | growth inhibition [2] -11.8% | viability increase [3] -1.69% | viability [4] 102% | viability [5] 101% | inhibition [6] 1.83% | RAM network inhibition [7] 2.73%

O=C(Cn1c(=O)sc2ccccc21)Nc1ccc2c(c1)OCCO2
inactive: growth inhibition [1] -22.9% | growth inhibition [2] -7.4% | viability increase [3] -4.54% | viability [4] 93.9% | inhibition [6] 1.6% | RAM network inhibition [7] 6.6%

CCOC(=O)COc1cccc2c(=O)n(CC(=O)N3CCc4ccccc43)ccc12
inactive: growth inhibition [1] -10.5% | growth inhibition [2] -15.5% | viability increase [3] -2.89% | viability [4] 98.6% | viability [5] 90.7% | inhibition [6] 1.25% | RAM network inhibition [7] 3.56%

CSc1nc2ccc(NC(=O)C3CC(=O)N(Cc4ccco4)C3)cc2s1 (configuration not stated)
inactive: growth inhibition [1] 4.86% | growth inhibition [2] -2.38% | viability increase [3] -5.77% | viability [4] 97.4% | inhibition [6] 1.02% | RAM network inhibition [7] 0.88%

CCOC(=O)Nc1cc(C(=O)OCC)c(C)nc1C
inactive: growth inhibition [1] -8.02% | growth inhibition [2] -10% | viability increase [3] -1.85% | viability [4] 98.7% | inhibition [6] 1.25% | RAM network inhibition [7] 0.73%

Cc1ccccc1-c1nnc(SCC(=O)Nc2ccc(Cl)cc2)n1N
inactive: growth inhibition [1] -8.16% | growth inhibition [2] 0.61% | viability increase [3] 2.22% | viability [4] 94.5% | inhibition [6] 1.17% | RAM network inhibition [7] 5.42%

CCOc1ccc(-n2c(SCC(=O)Nc3ccc4c(c3)OCCO4)nc3c(c2=O)SCC3)cc1
inactive: growth inhibition [1] -12.9% | growth inhibition [2] -5.05% | viability increase [3] -2.09% | viability [4] 84.1% | inhibition [6] 3.17% | RAM network inhibition [7] 9.35%

CCOC(=O)C1CCCN(C(=O)CNC(=O)Cn2ccc3ccccc3c2=O)C1 (configuration not stated)
inactive: growth inhibition [1] -6.4% | growth inhibition [2] -0.325% | viability increase [3] -4.65% | viability [4] 104% | inhibition [6] 0.875% | RAM network inhibition [7] 4.63%

NCCOc1ccccc1-c1ccccc1
inactive: growth inhibition [1] -17.6% | growth inhibition [2] -14.4% | viability increase [3] -3% | viability [4] 87.2% | inhibition [6] 2.3% | RAM network inhibition [7] 2.4%

CCC1(C)Cc2c(sc3c2c2ncnn2c2nnc(SCC(=O)NCc4ccco4)n32)CO1 (configuration not stated)
inactive: growth inhibition [1] -19.2% | growth inhibition [2] -5.88% | viability increase [3] -7.33% | viability [4] 58.1% | inhibition [6] 0.815% | RAM network inhibition [7] 1.87%

CC(=O)c1cccc(NC(=O)N2CCCC2C(=O)Nc2c(C)cccc2C)c1 (configuration not stated)
inactive: growth inhibition [1] -22.1% | growth inhibition [2] -1.14% | viability increase [3] -2.28% | viability [4] 94.1% | inhibition [6] 1.62% | RAM network inhibition [7] 3.69%

Cc1ccc(C)c(NC(=O)CSc2nnc(-c3ccncc3)n2N)c1
inactive: growth inhibition [1] 5.02% | growth inhibition [2] -0.075% | viability increase [3] -4.65% | viability [4] 103% | inhibition [6] 0.06% | RAM network inhibition [7] -0.98%

O=C(CCS(=O)(=O)c1ccccc1)Nc1nc2c(s1)COc1ccccc1-2
active: viability [4] 5.88%
inactive: growth inhibition [1] -11.8% | growth inhibition [2] -10.9% | viability increase [3] -8.46% | inhibition [6] 1.32% | RAM network inhibition [7] 3.55%

COc1cccc(-c2nnc(NC(=O)c3cccc(F)c3)o2)c1
active: viability [4] 15.9%
inactive: growth inhibition [1] -12.9% | growth inhibition [2] 10.2% | viability increase [3] 0.12% | inhibition [6] 1.04% | RAM network inhibition [7] 0.35%

Cc1ccc(C)c(S(=O)(=O)Nc2ccccc2C(=O)Nc2cc(C)on2)c1
inactive: growth inhibition [1] -32.7% | growth inhibition [2] -4.75% | viability increase [3] -3.6% | viability [4] 77.3% | inhibition [6] 2.54% | RAM network inhibition [7] 6.23%

CC1CCc2sc3nc(N4CCN(CCO)CC4)n4ncnc4c3c2C1 (configuration not stated)
inactive: growth inhibition [1] -9.92% | growth inhibition [2] 7.57% | viability increase [3] -7.82% | viability [4] 73.3% | inhibition [6] 0.655% | RAM network inhibition [7] 5.04%

Cc1c(C(=O)N(C)Cc2ccccc2)oc2ccc(S(=O)(=O)N3CCCC3)cc12
inactive: growth inhibition [1] -18.8% | growth inhibition [2] -11.4% | viability increase [3] -5.85% | viability [4] 54.3% | inhibition [6] 0.18% | RAM network inhibition [7] 4.09%

COc1cc(C2/C(=C(\O)c3cc(C)ccc3C)C(=O)C(=O)N2CCN(C)C)ccc1O (configuration not stated)
inactive: growth inhibition [1] -21.2% | growth inhibition [2] -6.28% | viability increase [3] -1.94% | viability [4] 100% | inhibition [6] 1.94% | RAM network inhibition [7] 10.3%

COC(=O)c1ccc(NCC(=O)c2ccccc2)cc1
inactive: growth inhibition [1] -7.25% | growth inhibition [2] -4.05% | viability increase [3] -4.87% | viability [4] 99.3% | inhibition [6] 1.83% | RAM network inhibition [7] 3.96%

CCCn1cc(S(=O)(=O)CC(=O)N2CCc3ccccc32)c2ccccc21
inactive: growth inhibition [1] -14.9% | growth inhibition [2] -8.48% | viability increase [3] -5.64% | viability [4] 96.9% | inhibition [6] 4.21% | RAM network inhibition [7] 5.15%

Cn1ccnc1SCC(=O)NC1CCCCC1
inactive: growth inhibition [1] -11.1% | growth inhibition [2] -7.09% | viability increase [3] -0.96% | viability [4] 100% | inhibition [6] 3.6% | RAM network inhibition [7] 1.87%

CC(C)Sc1nc(N)c2c3c(sc2n1)CN(C)CC3
inactive: growth inhibition [1] -10.7% | growth inhibition [2] 9.69% | viability increase [3] -3.04% | viability [4] 101% | inhibition [6] 1.16% | RAM network inhibition [7] 5.2%

COCC(=O)NC(C)c1nc2ccccc2[nH]1 (configuration not stated)
inactive: growth inhibition [1] -27.6% | growth inhibition [2] -2.47% | viability increase [3] -1.7% | viability [4] 91.9% | inhibition [6] 0.975% | RAM network inhibition [7] 3.95%

O=C(Nc1cccc(Cl)c1Cl)c1ccncc1
inactive: growth inhibition [1] -9.8% | growth inhibition [2] -0.975% | viability increase [3] -0.14% | viability [4] 103% | inhibition [6] 1.85% | RAM network inhibition [7] 4.88%

CSC(=NCCCN1CCOCC1)NS(=O)(=O)c1cccs1
inactive: growth inhibition [1] -13.8% | growth inhibition [2] -11.4% | viability increase [3] -1.56% | viability [4] 95.6% | inhibition [6] 1.51% | RAM network inhibition [7] 1.45%

CCN1CCN(C(=O)C2c3cc(OC)c(OC)cc3C(=O)N(C)C2c2ccc(SC)cc2)CC1 (configuration not stated)
inactive: growth inhibition [1] -12.5% | growth inhibition [2] -4.19% | viability increase [3] -3.74% | viability [4] 92.3% | inhibition [6] 0.995% | RAM network inhibition [7] 2.33%

CCOc1ccc(NC(=O)C2CC(C)=C(C)CC2C(=O)O)cc1 (configuration not stated)
inactive: growth inhibition [1] -13.3% | growth inhibition [2] 2.49% | viability increase [3] -1.85% | viability [4] 99.1% | inhibition [6] 1.79% | RAM network inhibition [7] 1.67%

COc1ccc2c(c1)-c1nc(NC(=O)c3cccs3)sc1CC2
inactive: growth inhibition [1] -13.6% | growth inhibition [2] -12.2% | viability increase [3] -1.82% | viability [4] 33.6% | inhibition [6] 3.16% | RAM network inhibition [7] 1.99%

Cc1ccccc1-c1ccc(Nc2ccc(N3CCOCC3)cc2)nn1
inactive: growth inhibition [1] -3.44% | growth inhibition [2] 15.8% | viability increase [3] -5.91% | viability [4] 81% | inhibition [6] 0.46% | RAM network inhibition [7] 2.5%

CCCCCn1c(CNC(=O)COC)nc2ccccc21
inactive: growth inhibition [1] -2.62% | growth inhibition [2] -2.4% | viability increase [3] -2.9% | viability [4] 95.4% | inhibition [6] 0.855% | RAM network inhibition [7] 2.97%

CC(=O)Nc1cc(OC(=O)c2ccco2)cc(OC(=O)c2ccco2)c1
inactive: growth inhibition [1] -22.3% | growth inhibition [2] 3.33% | viability increase [3] -2.27% | viability [4] 103% | inhibition [6] 1.36% | RAM network inhibition [7] 5.4%

CCCCC(NC(C)=O)c1nc2ccccc2n1CCCC (configuration not stated)
inactive: growth inhibition [1] -16.8% | growth inhibition [2] -12.2% | viability increase [3] -4.34% | viability [4] 86.6% | inhibition [6] 1.69% | RAM network inhibition [7] 4.56%

CCOC(=O)N1CCN(C(=O)CNS(=O)(=O)c2cccs2)CC1
inactive: growth inhibition [1] 7.6% | growth inhibition [2] 1.46% | viability increase [3] -2.69% | viability [4] 93.3% | inhibition [6] 0.785% | RAM network inhibition [7] 2.76%

CC(C)(C)NS(=O)(=O)c1ccc(OCC(=O)Nc2ccc3c(c2)OCCO3)cc1
inactive: growth inhibition [1] -11.5% | growth inhibition [2] -8.28% | viability increase [3] -0.9% | viability [4] 102% | inhibition [6] 2.62% | RAM network inhibition [7] 7.73%

Cc1ccccc1Cn1cc(S(=O)(=O)CC(=O)Nc2nccs2)c2ccccc21
inactive: growth inhibition [1] -30.2% | growth inhibition [2] 6.15% | viability increase [3] -5.34% | viability [4] 70.4% | inhibition [6] 4.8% | RAM network inhibition [7] 8.89%

O=C(c1ccco1)N1CCN(C(=O)C2Cc3ccccc3CN2S(=O)(=O)c2ccc(F)cc2)CC1 (configuration not stated)
inactive: growth inhibition [1] -12.6% | growth inhibition [2] -9.61% | viability increase [3] -4.67% | viability [4] 97.2% | inhibition [6] 3.29% | RAM network inhibition [7] 7.28%

CCOC(=O)C1=CSC2=NS(=O)(=O)CCN12
inactive: growth inhibition [1] 3.57% | growth inhibition [2] -2.12% | viability increase [3] -2.36% | viability [4] 97.7% | inhibition [6] 2.31% | RAM network inhibition [7] -0.32%

C=C(C)Cn1c(CCNC(=O)C(C)(C)C)nc2ccccc21
inactive: growth inhibition [1] -12.7% | growth inhibition [2] 6.9% | viability increase [3] 0.45% | viability [4] 100% | inhibition [6] 2.33% | RAM network inhibition [7] 1.51%

COc1ccc(C(=O)OCCN2C(=O)c3ccccc3C2=O)cc1OC
inactive: growth inhibition [1] 6.76% | growth inhibition [2] 3.49% | viability increase [3] -1.79% | viability [4] 117% | inhibition [6] 0.34% | RAM network inhibition [7] 0.93%

CCOC(=O)C1CCN(C(=O)Cc2c(C(=O)O)[nH]c3ccccc23)CC1
inactive: growth inhibition [1] -13.4% | growth inhibition [2] -1.88% | viability increase [3] -1.36% | viability [4] 90.5% | inhibition [6] 0.02% | RAM network inhibition [7] 3.12%
